Test results reported in the M2OR odorant receptor database.

Columns and labels:
Conditions in all cases: stereoisomer not certain
UniProt A2ATE5 = molecular target: T1, UniProt A2ATE5
T1 sequence (whole entry): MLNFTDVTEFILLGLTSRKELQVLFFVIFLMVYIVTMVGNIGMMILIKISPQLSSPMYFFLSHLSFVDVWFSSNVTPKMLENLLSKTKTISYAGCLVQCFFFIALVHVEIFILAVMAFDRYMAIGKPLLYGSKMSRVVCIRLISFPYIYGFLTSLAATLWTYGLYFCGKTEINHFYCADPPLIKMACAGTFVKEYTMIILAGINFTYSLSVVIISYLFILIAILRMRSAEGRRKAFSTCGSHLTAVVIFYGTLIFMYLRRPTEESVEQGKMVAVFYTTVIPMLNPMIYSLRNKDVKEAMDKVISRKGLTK
In short: (§1)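 Values were gathered from published papers (main text and supplementary material), with extra details requested from the original authors when needed, and checked for typos and inconsistencies. Each receptor–molecule pair is called responsive (active) if the original authors judged the measured signal statistically different from baseline, and non-responsive (inactive) otherwise. Assay methods varied by source, often transient mammalian cell-line luciferase assays. Recorded details include cell line, G-protein, co-transfected protein and tags.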

UniProt A2AVB0 = molecular target: T2, UniProt A2AVB0
T2 sequence (whole entry): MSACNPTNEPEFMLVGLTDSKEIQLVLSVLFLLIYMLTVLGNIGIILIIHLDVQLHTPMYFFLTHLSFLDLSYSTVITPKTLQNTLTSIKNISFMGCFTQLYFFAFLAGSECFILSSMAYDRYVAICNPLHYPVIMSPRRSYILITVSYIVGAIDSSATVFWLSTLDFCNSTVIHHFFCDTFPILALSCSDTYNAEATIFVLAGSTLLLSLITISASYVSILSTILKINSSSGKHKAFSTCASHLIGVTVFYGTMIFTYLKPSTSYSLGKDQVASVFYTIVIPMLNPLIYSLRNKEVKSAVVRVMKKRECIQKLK
In short: as §1

UniProt A2AVB5 = molecular target: T3, UniProt A2AVB5
T3 sequence (whole entry): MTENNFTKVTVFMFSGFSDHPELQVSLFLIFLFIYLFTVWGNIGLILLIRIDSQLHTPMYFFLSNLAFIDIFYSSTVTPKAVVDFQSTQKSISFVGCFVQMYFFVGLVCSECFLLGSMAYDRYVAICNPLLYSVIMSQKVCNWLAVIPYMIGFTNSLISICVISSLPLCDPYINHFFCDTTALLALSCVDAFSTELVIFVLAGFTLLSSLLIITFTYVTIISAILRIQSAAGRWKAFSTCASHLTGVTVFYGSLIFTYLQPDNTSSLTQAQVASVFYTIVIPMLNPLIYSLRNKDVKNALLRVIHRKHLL
In short: as §1

UniProt B2RVX8 = molecular target: T4, UniProt B2RVX8
T4 sequence (whole entry): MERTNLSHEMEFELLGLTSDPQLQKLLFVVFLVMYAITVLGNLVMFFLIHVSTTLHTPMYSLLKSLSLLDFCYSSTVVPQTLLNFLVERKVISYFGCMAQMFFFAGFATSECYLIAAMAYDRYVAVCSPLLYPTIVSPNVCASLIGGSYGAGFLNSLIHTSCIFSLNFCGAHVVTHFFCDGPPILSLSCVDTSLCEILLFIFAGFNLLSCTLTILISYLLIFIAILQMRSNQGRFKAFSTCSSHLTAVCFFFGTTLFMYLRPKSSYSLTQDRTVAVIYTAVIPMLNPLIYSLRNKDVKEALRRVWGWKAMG
In short: as §1

UniProt E9PVX1 = molecular target: T5, UniProt E9PVX1
T5 sequence (whole entry): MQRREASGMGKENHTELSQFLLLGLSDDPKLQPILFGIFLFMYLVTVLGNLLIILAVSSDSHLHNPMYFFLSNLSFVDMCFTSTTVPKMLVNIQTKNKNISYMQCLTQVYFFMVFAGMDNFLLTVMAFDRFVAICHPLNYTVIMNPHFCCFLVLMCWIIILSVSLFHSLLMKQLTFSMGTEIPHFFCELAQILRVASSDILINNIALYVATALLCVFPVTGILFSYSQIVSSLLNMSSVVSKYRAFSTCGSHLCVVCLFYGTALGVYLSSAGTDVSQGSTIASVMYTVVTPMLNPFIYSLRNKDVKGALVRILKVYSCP
In short: as §1

UniProt E9PZ66 = molecular target: T6, UniProt E9PZ66
T6 sequence (whole entry): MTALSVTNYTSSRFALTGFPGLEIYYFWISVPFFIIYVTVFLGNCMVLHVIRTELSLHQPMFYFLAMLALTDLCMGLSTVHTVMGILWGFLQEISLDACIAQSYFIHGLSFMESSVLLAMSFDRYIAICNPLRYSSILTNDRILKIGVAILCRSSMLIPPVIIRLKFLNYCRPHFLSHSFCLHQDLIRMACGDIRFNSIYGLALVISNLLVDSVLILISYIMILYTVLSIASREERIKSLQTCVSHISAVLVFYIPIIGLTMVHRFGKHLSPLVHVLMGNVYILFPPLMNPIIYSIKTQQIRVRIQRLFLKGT
In short: as §1

UniProt E9Q4X7 = molecular target: T7, UniProt E9Q4X7
T7 sequence (whole entry): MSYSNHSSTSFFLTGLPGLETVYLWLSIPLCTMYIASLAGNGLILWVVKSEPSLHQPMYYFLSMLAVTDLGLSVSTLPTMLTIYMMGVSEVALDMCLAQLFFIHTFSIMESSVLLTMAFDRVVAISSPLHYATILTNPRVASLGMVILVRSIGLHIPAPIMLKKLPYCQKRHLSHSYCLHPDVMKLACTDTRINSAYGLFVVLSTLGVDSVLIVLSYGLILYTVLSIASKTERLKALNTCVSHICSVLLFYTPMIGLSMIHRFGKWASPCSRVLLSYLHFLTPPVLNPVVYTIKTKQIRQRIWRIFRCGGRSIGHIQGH
In short: as §1

UniProt E9Q546 = molecular target: T8, UniProt E9Q546
T8 sequence (whole entry): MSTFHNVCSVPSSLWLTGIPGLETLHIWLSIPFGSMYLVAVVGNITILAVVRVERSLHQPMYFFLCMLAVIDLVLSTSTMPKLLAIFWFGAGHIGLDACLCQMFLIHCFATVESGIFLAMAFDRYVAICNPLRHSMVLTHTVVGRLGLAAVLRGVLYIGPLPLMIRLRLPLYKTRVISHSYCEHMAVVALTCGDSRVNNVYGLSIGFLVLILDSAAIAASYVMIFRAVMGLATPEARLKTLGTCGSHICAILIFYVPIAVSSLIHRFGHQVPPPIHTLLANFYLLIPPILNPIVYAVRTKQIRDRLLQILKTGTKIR
In short: as §1

UniProt E9Q6Z7 = molecular target: T9, UniProt E9Q6Z7
T9 sequence (whole entry): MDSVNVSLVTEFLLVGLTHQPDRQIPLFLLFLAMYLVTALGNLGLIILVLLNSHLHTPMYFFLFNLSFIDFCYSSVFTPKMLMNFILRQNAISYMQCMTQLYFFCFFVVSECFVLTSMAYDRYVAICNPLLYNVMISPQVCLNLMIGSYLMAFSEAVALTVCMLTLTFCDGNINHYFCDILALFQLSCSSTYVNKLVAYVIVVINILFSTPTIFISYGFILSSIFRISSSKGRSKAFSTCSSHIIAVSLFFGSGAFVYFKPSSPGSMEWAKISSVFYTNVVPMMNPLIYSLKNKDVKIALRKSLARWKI
In short: as §1

UniProt K7N609 = molecular target: T10, UniProt K7N609
T10 sequence (whole entry): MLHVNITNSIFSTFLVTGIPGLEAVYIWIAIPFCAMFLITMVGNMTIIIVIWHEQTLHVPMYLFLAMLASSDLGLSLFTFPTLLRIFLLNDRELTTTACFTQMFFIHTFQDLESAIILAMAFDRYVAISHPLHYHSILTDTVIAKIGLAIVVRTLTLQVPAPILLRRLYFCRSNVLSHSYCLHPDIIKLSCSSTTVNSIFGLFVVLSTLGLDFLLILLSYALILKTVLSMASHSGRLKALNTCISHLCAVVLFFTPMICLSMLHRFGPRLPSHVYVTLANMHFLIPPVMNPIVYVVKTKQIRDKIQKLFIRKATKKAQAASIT
In short: as §1

UniProt E9PX47 = molecular target: T11, UniProt E9PX47
T11 sequence (whole entry): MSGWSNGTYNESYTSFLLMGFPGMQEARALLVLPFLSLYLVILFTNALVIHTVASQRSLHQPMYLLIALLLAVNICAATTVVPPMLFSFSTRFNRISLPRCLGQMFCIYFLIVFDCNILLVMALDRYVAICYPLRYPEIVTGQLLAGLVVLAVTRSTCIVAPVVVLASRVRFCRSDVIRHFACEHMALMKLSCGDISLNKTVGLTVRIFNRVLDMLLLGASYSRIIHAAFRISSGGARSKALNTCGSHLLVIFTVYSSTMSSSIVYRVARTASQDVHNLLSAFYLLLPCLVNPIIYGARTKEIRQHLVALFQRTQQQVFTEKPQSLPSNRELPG
In short: as §1

UniProt E9PXN3 = molecular target: T12, UniProt E9PXN3
T12 sequence (whole entry): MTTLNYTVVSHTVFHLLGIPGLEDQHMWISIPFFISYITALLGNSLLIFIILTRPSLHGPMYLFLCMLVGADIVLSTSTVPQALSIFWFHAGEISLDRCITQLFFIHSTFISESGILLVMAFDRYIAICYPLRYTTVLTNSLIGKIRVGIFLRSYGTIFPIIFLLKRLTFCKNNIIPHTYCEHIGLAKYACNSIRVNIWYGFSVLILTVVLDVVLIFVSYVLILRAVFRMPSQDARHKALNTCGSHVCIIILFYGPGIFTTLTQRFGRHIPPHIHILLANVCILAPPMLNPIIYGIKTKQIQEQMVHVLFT
In short: as §1

Measured: odorant receptor agonist call

CC(C)=CCCC(C)=CCO
not listed: UniProt E9PX47 | UniProt E9PXN3
inactive: all other assays above

CCCCC=O
not listed: UniProt A2AVB5 | UniProt B2RVX8 | UniProt K7N609
inactive: all other assays above

Cc1ccc2c(c1)OCC(=O)CO2
inactive: UniProt A2ATE5 | UniProt A2AVB0 | UniProt E9PVX1 | UniProt E9PZ66 | UniProt E9Q4X7 | UniProt E9Q546 | UniProt E9Q6Z7

CCCC(C)C(=O)OCC (centres undefined)
inactive: UniProt A2ATE5 | UniProt A2AVB0 | UniProt E9PVX1 | UniProt E9PZ66 | UniProt E9Q4X7 | UniProt E9Q546 | UniProt E9Q6Z7

C=C1C2CCC(C2)C1(C)C (centres undefined)
inactive: UniProt A2ATE5 | UniProt A2AVB0 | UniProt E9PVX1 | UniProt E9PZ66 | UniProt E9Q4X7 | UniProt E9Q546 | UniProt E9Q6Z7

CCCCCCCCC=CC=O
inactive: UniProt A2ATE5 | UniProt A2AVB0 | UniProt E9PVX1 | UniProt E9PZ66 | UniProt E9Q4X7 | UniProt E9Q546 | UniProt E9Q6Z7

Cc1c(C)c(C)c(C=O)c(C)c1C
inactive: UniProt A2ATE5 | UniProt A2AVB0 | UniProt E9PVX1 | UniProt E9PZ66 | UniProt E9Q4X7 | UniProt E9Q546 | UniProt E9Q6Z7
